The results in this text go back to BindingDB's records for doi:10.1021/jm4003654 (Xavier University of Louisiana, 2013).

For one data set, the target named is T1, CYP2A6 (Homo sapiens, UniProt P11509).
T1 sequence (P11509 whole entry): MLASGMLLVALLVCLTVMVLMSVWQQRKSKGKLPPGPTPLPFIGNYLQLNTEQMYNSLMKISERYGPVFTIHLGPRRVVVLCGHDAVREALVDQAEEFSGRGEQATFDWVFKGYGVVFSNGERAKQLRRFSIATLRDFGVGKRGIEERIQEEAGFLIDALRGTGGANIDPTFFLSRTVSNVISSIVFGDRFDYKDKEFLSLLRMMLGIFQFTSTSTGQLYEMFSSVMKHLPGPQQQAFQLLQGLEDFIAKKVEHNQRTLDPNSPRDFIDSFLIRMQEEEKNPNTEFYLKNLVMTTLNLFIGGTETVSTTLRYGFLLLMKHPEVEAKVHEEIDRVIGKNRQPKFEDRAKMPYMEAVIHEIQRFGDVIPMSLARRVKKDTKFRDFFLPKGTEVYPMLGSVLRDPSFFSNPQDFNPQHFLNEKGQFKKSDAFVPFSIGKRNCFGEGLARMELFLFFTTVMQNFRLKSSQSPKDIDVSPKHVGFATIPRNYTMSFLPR
Briefly: Inhibition of CYP2A6 (unknown origin)-mediated coumarin 7-hydroxylation after 5 mins by spectrofluorimetric analysis. The note with it: probe coumarin (7-hydroxylation). In outline: (§1)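 Microsomal P450 (final 5 nM) in 0.1 M potassium phosphate pH 7.6 with MgCl2; resorufin ether or coumarin substrate final 5 μM from DMSO stock; inhibitor added in DMSO, DMSO alone for controls. Reaction started with NADPH regenerating system (NADP+, glucose 6-phosphate, G6P dehydrogenase) at 37 °C; product formation followed fluorimetrically as progress curves.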

Data set [1] has as its target Cytochrome P450 2B1 (Rattus norvegicus) (UniProt P00176). The experiment in a line: Inhibition of CYP2B1 (rat)-mediated depentylation of resorufin pentyl ether after 5 mins by spectrofluorimetric analysis.
The target in the next data set is T2, Cytochrome P450 1A1 (Homo sapiens, UniProt P04798).
T2 sequence (P04798 whole entry): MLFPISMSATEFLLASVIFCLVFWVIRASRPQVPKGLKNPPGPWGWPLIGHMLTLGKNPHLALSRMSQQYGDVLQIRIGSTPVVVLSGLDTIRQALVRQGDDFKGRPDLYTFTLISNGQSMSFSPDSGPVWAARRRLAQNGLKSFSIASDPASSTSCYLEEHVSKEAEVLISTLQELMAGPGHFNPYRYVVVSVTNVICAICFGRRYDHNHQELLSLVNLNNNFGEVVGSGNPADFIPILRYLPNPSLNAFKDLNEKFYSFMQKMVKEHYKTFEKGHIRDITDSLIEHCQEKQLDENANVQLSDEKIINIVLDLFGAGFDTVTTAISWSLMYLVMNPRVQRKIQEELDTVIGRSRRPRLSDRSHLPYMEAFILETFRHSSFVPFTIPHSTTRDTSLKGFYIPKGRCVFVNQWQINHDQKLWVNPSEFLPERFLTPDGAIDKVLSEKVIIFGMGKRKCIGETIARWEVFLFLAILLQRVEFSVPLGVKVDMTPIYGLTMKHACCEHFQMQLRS
Briefly: Inhibition of CYP1A1 (unknown origin)-mediated deethylation of resorufin ethyl ether after 5 mins by spectrofluorimetric analysis. The gist of the method: as §1

Chain of Cytochrome P450 2B1 (Rattus norvegicus) (P00176 whole entry, looked up): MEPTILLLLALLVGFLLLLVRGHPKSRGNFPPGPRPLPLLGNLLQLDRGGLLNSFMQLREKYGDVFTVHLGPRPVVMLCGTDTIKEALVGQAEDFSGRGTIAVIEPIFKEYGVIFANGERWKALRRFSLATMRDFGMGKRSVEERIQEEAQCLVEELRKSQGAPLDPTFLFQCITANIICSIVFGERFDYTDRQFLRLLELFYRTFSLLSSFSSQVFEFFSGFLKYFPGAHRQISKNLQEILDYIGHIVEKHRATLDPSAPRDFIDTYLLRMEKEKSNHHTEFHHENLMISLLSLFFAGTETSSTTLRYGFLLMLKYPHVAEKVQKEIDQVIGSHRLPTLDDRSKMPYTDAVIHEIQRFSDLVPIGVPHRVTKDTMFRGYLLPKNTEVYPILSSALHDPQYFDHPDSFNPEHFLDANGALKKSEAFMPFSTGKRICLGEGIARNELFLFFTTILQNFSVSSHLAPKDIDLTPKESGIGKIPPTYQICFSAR

`O=c1cccc2oc(-c3ccc4c(c3)C=CCO4)cc(O)c1-2` showed an IC50 at 5 min against CYP2A6 greater than 25 µM. This compound also showed an IC50 in data set [1] greater than 25 µM.

At Cytochrome P450 1A1, `O=c1cc(-c2ccccc2)oc2cccc(O)c12` [5-Hydroxy-2-phenyl-chromen-4-one] registered an IC50 of 4.03 µM.

On CYP2A6, `C#CCOc1cccc(-c2cc(O)c3c(=O)cccc-3o2)c1` displayed an IC50 at 5 min greater than 25 µM. Moreover, in data set [1], the midpoint of inhibition, the IC50, lay at 4.08 µM.

On to `O=c1cccc2oc(-c3ccc4c(c3)OCC=C4)cc(O)c1-2`, for which the IC50 at 5 min against CYP2A6 is greater than 25 µM. In data set [1], the IC50 was greater than 25 µM.

Compound `C#CCOc1ccc(-c2cc(O)c3c(=O)cccc-3o2)cc1` came in with an IC50 at 5 min against CYP2A6 greater than 25 µM. In addition, the IC50 in data set [1] is greater than 25 µM.

Consider `O=c1cccc2oc(-c3cccc4c3C=CCO4)cc(O)c1-2`, for which the IC50 at 5 min against CYP2A6 is greater than 25 µM. The compound also showed an IC50 in data set [1] greater than 25 µM.

As a reminder, the IC50 is the midpoint of a concentration-inhibition curve. High values mean lower potency, low ones higher potency.
